Active and inactive are the calls of the source. No cut-off for these calls is given here.
Experiments:
[1] = organism: Homo sapiens; assay: Inhibition of acetylcholine lipase
[2] = molecular target: T1, Pancreatic triacylglycerol lipase (Homo sapiens) (UniProt P16233); assay: Inhibition of Pancreatic lipase
T1 sequence (whole entry): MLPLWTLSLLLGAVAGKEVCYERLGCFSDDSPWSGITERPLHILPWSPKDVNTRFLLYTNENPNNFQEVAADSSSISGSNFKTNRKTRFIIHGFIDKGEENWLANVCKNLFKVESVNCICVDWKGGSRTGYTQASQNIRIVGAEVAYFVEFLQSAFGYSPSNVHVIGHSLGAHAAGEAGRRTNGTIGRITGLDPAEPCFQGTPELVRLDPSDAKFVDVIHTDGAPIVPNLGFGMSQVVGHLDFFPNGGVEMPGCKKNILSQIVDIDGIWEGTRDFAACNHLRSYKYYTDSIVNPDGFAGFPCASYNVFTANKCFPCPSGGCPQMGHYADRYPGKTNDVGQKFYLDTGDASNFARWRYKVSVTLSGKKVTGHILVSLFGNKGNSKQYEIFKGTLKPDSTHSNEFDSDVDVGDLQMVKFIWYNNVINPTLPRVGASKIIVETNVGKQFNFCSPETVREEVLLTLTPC
How it was run: (§1)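 Lipase inhibition (pancreatic, bovine lipoprotein, human hepatic) used a fluorochrome (NBD)-labelled triacylglyceride substrate. Inhibitor at six concentrations, 5-fold dilutions from a maximum of 100 µM, each point the mean of two measurements. IC50 from sigmoidal variable-slope nonlinear regression.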

[3] = molecular target: Cholinesterase (Homo sapiens, UniProt P06276); assay: Inhibition of butyrylcholine esterase
[4] = system: Rattus norvegicus; assay: Antilipolytic activity in Sprague-Dawley rat at 10 mg/kg, po; format: ADME, organism-based; design: dose 10 mg/kg, route oral; conditions: in vivo
How it was run: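 Male Sprague-Dawley rats, 12 weeks old, fasted overnight; single 10 mg/kg p.o. dose (n = 4 per group; vehicle n = 8). Orbital plexus blood under isoflurane taken at baseline (0.5 h predose) and 1, 3 and 5 h postdose into EDTA tubes with 0.1% NaF. Plasma glycerol measured on an automated analyzer as the antilipolytic endpoint.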

[5] = molecular target: T2, Cytochrome P450 1A2 (Homo sapiens, UniProt P05177); assay: Inhibition of CYP1A2 in human liver microsome; format: ADME; conditions: microsomes
T2 sequence (P05177 whole entry): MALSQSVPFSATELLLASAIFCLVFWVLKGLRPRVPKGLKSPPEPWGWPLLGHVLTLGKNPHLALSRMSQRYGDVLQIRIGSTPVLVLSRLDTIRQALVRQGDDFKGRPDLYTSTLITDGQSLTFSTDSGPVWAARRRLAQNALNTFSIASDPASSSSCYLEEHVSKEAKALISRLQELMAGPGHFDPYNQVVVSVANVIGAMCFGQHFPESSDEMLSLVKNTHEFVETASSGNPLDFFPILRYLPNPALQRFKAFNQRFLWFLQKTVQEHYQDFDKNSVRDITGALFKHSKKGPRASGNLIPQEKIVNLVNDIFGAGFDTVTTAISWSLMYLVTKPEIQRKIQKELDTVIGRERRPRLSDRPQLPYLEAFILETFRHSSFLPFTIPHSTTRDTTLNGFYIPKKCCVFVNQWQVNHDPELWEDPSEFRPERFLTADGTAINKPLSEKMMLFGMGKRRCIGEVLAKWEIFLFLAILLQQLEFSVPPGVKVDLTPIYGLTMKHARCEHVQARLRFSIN
How it was run: (§2)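 Pooled human liver microsomes (0.1 mg, ≥15 donors) incubated 10 min at 37 °C with 1 mM NADPH and test compound at 20 µM, in triplicate. Substrates at Km: CYP1A2, 14C-phenacetin 40 µM; CYP2D6, 14C-dextromethorphan 3 µM. Conversion read by charcoal extraction then scintillation counting of the supernatant.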

[6] = molecular target: Cytochrome P450 2D6 (Homo sapiens, UniProt P10635); assay: Inhibition of CYP2D6 in human liver microsome; format: ADME; conditions: microsomes; how it was run: as §2
[7] = molecular target: T3, Lipoprotein lipase (Bos taurus) (UniProt P11151); assay: Inhibition of bovin lipoprotein lipase; how it was run: as §1
T3 sequence (whole entry): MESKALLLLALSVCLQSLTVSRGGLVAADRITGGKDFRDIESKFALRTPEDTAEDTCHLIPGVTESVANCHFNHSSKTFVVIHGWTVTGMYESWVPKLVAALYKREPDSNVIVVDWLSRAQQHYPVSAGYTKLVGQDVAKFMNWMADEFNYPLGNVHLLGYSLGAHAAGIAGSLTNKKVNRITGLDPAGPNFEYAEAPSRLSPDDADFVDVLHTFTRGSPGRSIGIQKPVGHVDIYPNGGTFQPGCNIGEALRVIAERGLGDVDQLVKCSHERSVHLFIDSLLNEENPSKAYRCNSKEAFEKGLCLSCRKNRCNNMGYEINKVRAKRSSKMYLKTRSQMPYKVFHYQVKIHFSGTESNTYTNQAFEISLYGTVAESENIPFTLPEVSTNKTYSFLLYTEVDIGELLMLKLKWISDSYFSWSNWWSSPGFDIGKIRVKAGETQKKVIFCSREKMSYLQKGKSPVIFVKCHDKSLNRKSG

Cytochrome P450 2D6, sequence (P10635 whole entry): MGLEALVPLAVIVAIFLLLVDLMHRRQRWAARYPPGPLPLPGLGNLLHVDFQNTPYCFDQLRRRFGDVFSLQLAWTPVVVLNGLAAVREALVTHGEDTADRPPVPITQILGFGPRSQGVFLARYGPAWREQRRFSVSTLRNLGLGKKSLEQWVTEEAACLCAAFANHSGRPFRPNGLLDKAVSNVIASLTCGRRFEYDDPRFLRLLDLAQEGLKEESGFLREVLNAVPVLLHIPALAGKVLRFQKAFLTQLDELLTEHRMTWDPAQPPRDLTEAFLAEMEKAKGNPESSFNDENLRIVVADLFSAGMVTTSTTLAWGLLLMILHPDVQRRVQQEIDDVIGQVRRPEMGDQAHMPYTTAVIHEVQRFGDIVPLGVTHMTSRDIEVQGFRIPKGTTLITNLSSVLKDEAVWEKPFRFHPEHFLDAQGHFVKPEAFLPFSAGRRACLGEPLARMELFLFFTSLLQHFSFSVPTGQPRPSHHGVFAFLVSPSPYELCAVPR
Cholinesterase, sequence (P06276 whole entry): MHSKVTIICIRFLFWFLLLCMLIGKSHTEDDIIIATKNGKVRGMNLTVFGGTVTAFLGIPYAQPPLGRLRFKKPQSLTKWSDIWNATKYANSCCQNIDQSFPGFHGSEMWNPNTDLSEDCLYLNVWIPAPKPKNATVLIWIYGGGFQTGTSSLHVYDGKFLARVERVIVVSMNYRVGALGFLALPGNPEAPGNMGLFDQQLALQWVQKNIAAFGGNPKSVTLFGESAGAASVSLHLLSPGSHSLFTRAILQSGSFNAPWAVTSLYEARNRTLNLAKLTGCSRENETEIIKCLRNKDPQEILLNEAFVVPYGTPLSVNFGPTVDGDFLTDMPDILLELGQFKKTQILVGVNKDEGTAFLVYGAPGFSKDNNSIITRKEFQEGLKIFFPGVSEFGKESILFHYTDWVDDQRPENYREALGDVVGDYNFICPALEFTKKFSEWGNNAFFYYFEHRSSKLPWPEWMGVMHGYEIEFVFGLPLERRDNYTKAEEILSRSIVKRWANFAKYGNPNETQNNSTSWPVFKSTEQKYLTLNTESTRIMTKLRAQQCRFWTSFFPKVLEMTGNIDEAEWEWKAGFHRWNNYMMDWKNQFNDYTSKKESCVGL

Row | Structure (SMILES) | Activity [1] | Activity [2] | IC50 [3] [µM] | Activity [4] | Activity [5] | Activity [6] | Activity [7]
1 | O=C(Oc1ccc(Oc2ccc(C(F)(F)F)cn2)cc1)N1CCC(CO)CC1 | inactive | inactive | > 50 | Active | Not Active | Not Active | inactive
2 | O=C(Oc1ccc(Oc2ccc(C(F)(F)F)cn2)cc1)N1CCC(O)CC1 | inactive | inactive | > 50 | Active | Not Active | Not Active | inactive

Reference: ChEMBL document CHEMBL1137574, “Synthesis and structure-activity relationship for a novel class of potent and selective carbamate-based inhibitors of hormone selective lipase with acute in vivo antilipolytic effects” (J Med Chem, 2007)
